Publication PMC11523056 (RSC Advances, 2024)
Ends that are not written are not given here. Peptide text beside a SMILES is read from it.

What was measured:
murine primary neurons = format: cell-based, mouse; conditions: all concentrations tested (1, 5 & 10 μM), 60 min, 37 °C, live-cell confocal microscopy
Summary of the method: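 Mature murine primary neurons were incubated for 60 min in neurobasal medium with TAMRA-labelled peptide at 1, 5 or 10 μM, washed, and imaged live by confocal microscopy in an incubation chamber. The read-out was average fluorescence intensity per cell. Neurons showing homogeneous cytoplasmic plus nucleolar fluorescence were scored as transduced. Data are mean ± standard deviation, with equal n per group.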

[1] = system: acute ischaemic stroke patients; conditions: ESCAPE-NA1, acute ischaemic stroke; cited from earlier work
[2] = particularly upon co-treatment with Alteplase; cited from earlier work

In the case of `CC[C@H](C)[C@H](NC(=O)[C@H](CO)NC(=O)[C@H](CO)NC(=O)[C@H](CC(C)C)NC(=O)[C@H](CCCCN)NC(=O)c1ccc2c(c1)C(=O)OC21c2ccc(N(C)C)cc2Oc2cc(N(C)C)ccc21)C(=O)N[C@@H](CCC(=O)O)C(=O)N[C@@H](CO)C(=O)N[C@@H](CC(=O)O)C(=O)N[C@H](C(=O)O)C(C)C` [TAMRA-NR2B9c] (HELM PEPTIDE1{[CN(C)c1ccc2c(c1)Oc1cc(N(C)C)ccc1C21OC(=O)c2cc(C(=O)[*:2])ccc21].K.L.S.S.I.E.S.D.V}$$$$V2.0), the “uptake by mean fluorescence intensity per cell (comparison in words)” value (murine primary neurons) is reported as “much lower than for any other peptide construct tested”.

For YGRKKRRQRRR [TAMRA-Tat], the “uptake by mean fluorescence intensity per cell (comparison in words)” value (murine primary neurons) was “dose response is minimal”.

In the case of “YGRKKRRQRRRKLSSIESDV [Tat-NR2B9c, nerinetide]”, the “safety in clinical trial” value [1] is listed as “good safety profile” and the “degradation in human plasma (in words)” value [2] is listed as “rapid degradation”.
